Assay [1] has as its system Paralobesia. In words: Insecticidal activity against Paralobesia viteana infested grapevine assessed as reduction in clusters infested with moth by early-season irrigation injection method (reference value: 34.3 +/- 4.4 %). The class given is functional. More on the design: scale not given: the % may be the effect or the level left.
The subject of assay [2] is Paralobesia. Nature of the assay: Insecticidal activity against Paralobesia viteana infested grapevine assessed as reduction in clusters infested with moth by mid-season irrigation injection method (reference value: 11 +/- 1.9 %). The format is functional. More on the design: scale not given: the % may be the effect or the level left.
Assay [3] concerns Popillia japonica. In words: Insecticidal activity against Popillia japonica assessed as reduction in leaf damage measured up to 63 days post treatment by laboratory bioassay. The format is functional, organism-based. The method in brief: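 Leaves were taken from vines treated by irrigation injection (6 June and 6 July 2007). Four uninjured leaves per treatment plot were offered to Japanese beetles in the laboratory. Leaf area removed (cm²) was measured weekly, from 4 days before the second injection to […] after it.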

The test system of assay [4] is Popillia japonica. In words: Insecticidal activity against Popillia japonica at 500 g/kg WG assessed as reduction in leaf damage measured after 35 days by irrigation injection method (reference value: 50.97 +/- 7.2 %). The class given is functional. Set-up: scale not given: the % may be the effect or the level left.
The test system of assay [5] is Popillia japonica. In words: Insecticidal activity against Popillia japonica at 500 g/kg WG assessed as moribund behaviour measured after 10 to 19 days by irrigation injection method. The class given is functional, organism-based.
Assay [6] deals with Popillia japonica. Nature of the assay: Insecticidal activity against Popillia japonica at 500 g/kg WG assessed as moribund behaviour measured after 3 days by irrigation injection method. The format is functional, organism-based.
Assay [7] has as its system Popillia japonica. In words: Insecticidal activity against Popillia japonica at 500 g/kg WG assessed as moribund behaviour measured after 24 to 56 days by irrigation injection method. The class given is functional, organism-based.
The test system of assay [8] is Popillia japonica. Nature of the assay: Insecticidal activity against Popillia japonica at 552 g/kg SC assessed as reduction in leaf damage measured after 35 days by irrigation injection method (reference value: 50.97 +/- 7.2 %). The format is functional. Set-up: scale not given: the % may be the effect or the level left.
Assay [9] relates to Popillia japonica. In words: Insecticidal activity against Popillia japonica at 552 g/kg SC assessed as moribund behaviour measured after 10 to 19 days by irrigation injection method. The format is functional, organism-based.
The test system of assay [10] is Popillia japonica. In words: Insecticidal activity against Popillia japonica at 552 g/kg SC assessed as moribund behaviour measured after 3 days by irrigation injection method. The format is functional, organism-based.
Assay [11] relates to Popillia japonica. In words: Insecticidal activity against Popillia japonica at 552 g/kg SC assessed as moribund behaviour measured after 24 to 56 days by irrigation injection method. The format is functional, organism-based.
Assay [12] has as its system Popillia japonica. In words: Insecticidal activity against Popillia japonica at 552 g/kg SC measured after 24 days by irrigation injection method. The class given is functional, organism-based. The method in brief: (§1)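 Insecticide was injected into the drip irrigation on 6 June and 6 July 2007, in seven-vine rows. Japanese beetles were counted on vines in the field at intervals after treatment. Total beetles per row were log(x+1) transformed and analysed by ANOVA with […] post hoc tests.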

In assay [13] the test system is Popillia japonica. In words: Insecticidal activity against Popillia japonica at 552 g/kg SC measured after 14 days by irrigation injection method. The class given is functional, organism-based. The method in brief: as §1
In assay [14] the test system is Popillia japonica. Nature of the assay: Insecticidal activity against Popillia japonica at 552 g/kg SC measured after 1 to 24 days by irrigation injection method. The class given is functional, organism-based. The gist of the method:
as §1

In assay [15] the test system is Popillia japonica. Nature of the assay: Insecticidal activity against Popillia japonica at 240 g/kg SC assessed as reduction in leaf damage measured after 35 days by irrigation injection method (reference value: 50.97 +/- 7.2 %). The format is functional. More on the design: scale not given: the % may be the effect or the level left.
For assay [16], the system named is Popillia japonica. Nature of the assay: Insecticidal activity against Popillia japonica at 240 g/kg SC assessed as moribund behaviour measured after 10 to 19 days by irrigation injection method. The format is functional, organism-based.
Assay [17] has as its system Popillia japonica. In words: Insecticidal activity against Popillia japonica at 240 g/kg SC assessed as moribund behaviour measured after 3 days by irrigation injection method. The format is functional, organism-based.
The subject of assay [18] is Popillia japonica. Nature of the assay: Insecticidal activity against Popillia japonica at 240 g/kg SC assessed as moribund behaviour measured after 24 to 56 days by irrigation injection method. The class given is functional, organism-based.
The subject of assay [19] is Popillia japonica. Nature of the assay: Insecticidal activity against Popillia japonica at 240 g/kg SC measured after 1 to 24 days by irrigation injection method. The format is functional, organism-based. The method in brief:
as §1

Activity calls are given as the source filed them. The rule behind the calls is not given here.

`CN/C(=N\[N+](=O)[O-])NCc1cnc(Cl)s1` [CLOTHIANIDINE]: the Activity in [1] is 31.7%; in assay [2], 6%; in [4], 48.3%. Further, the result in assay [3], in [5], in [6] and in assay [7] was inactive.

`O=[N+]([O-])/N=C1\NCCN1Cc1ccc(Cl)nc1` [IMIDACLOPRID]: the Activity in [1] was determined as 11.8%; in [2] it was 1%; in assay [8], 4.43%. Moreover, the result in assay [3], in assay [9], in [10], in assay [11], in [12] and in assay [13] was Active. In addition, the outcome in assay [14] was Active.

Turning to `CN1COCN(Cc2cnc(Cl)s2)/C1=N\[N+](=O)[O-]` [THIAMETHOXAM], the Activity is given as 25.3% in assay [1], 7% in [2] and 27.67% in [15]. Further, the result in [3] was Active. Besides, the result in assay [16], in [17], in assay [18] and in assay [19] was inactive.

(Values after ChEMBL document CHEMBL3046168, “Soil application of neonicotinoid insecticides for control of insect pests in wine grape vineyards” (2012).)
